Experimental findings from ChEMBL document CHEMBL5104216, “Fragment-Sized Thiazoles in Fragment-Based Drug Discovery Campaigns: Friend or Foe?” (ACS Med Chem Lett, 2022) are described below.

Series [1] in a line: Thiol reactivity of compound measured by TNB2- assay. The format is physicochemical. Put shortly:
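Reactivity toward the thiol surrogate TNB2– in a nonproteinaceous setting without TCEP. Reversibility tested by adding TCEP and checking that absorbance was restored.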

Series [2] is described as follows: Thiol reactivity of compound at 100 uM measured by DTNB assay. The format is physicochemical.
Series [3] has as its target UDP-N-acetylglucosamine 1-carboxyvinyltransferase (Escherichia coli K-12) (UniProt P0A749). The series is described as follows: Inhibition of recombinant Escherichia coli MurA assessed as residual activity at 500 uM using UDP-N-acetylglucosamine as substrate preincubated for 30 mins followed by substrate addition and measured by malachite green based colorimetric assay relative to control. The essentials:
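E. coli MurA at 500–625 μM with 30 min preincubation before substrate addition. Malachite green colorimetric read-out. Activity threshold was <50% residual activity.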

A short description of series [4]: Redox activity of compound assessed as redox index at 100 uM in presence of 1 mM DTT measured by HRP-PR assay. The format is physicochemical. Put shortly: (§1)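 H2O2 from redox cycling, with or without DTT, detected with horseradish peroxidase-phenol red (HRP-PR).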
Series [5] has as its target Replicase polyprotein 1ab (Severe acute respiratory syndrome coronavirus 2) (UniProt P0DTD1). Kind of series: Inhibition of recombinant SARS-CoV-2 3CLpro expressed in Escherichia coli NiCo21(DE3) assessed as residual activity at 500 uM using DABCYL-KTSAVLQSGFRKME-EDANS as substrate preincubated for 30 mins in presence of 1mM DTT followed by substrate addition and measured by FRET assay relative to control. The essentials:
(§2)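 Kinetic fluorescence read-out of cleavage of a FRET substrate carrying a DABCYL–EDANS pair. Compounds were tested at 500–625 μM, and <50% residual activity was taken as the activity threshold. To exclude false positives, absorbance at the excitation and emission wavelengths and autofluorescence of the compounds were measured.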

Series [6] in a line: Redox activity of compound assessed as redox index at 100 uM measured by HRP-PR assay. It is filed as physicochemical. The essentials:
as §1

The target of series [7] is Replicase polyprotein 1ab (Severe acute respiratory syndrome coronavirus 2) (UniProt P0DTD1). The series is described as follows: Inhibition of recombinant SARS-CoV-2 3CLpro expressed in Escherichia coli NiCo21(DE3) assessed as residual activity at 500 uM using DABCYL-KTSAVLQSGFRKME-EDANS as substrate preincubated for 30 mins followed by substrate addition and measured by FRET assay relative to control. The essentials:
as §2

Series [8] in a line: Redox activity of compound assessed as redox index at 10 uM measured by resazurin assay. The format is physicochemical. Put shortly: (§3)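 Free radicals formed by redox cycling with DTT detected with resazurin by fluorimetric read-out. Spectral interference checked.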
(In general: The colour change of resazurin is a common sign of viable cells or microbes.)

In series [9] the target is UDP-N-acetylglucosamine 1-carboxyvinyltransferase (Escherichia coli K-12) (UniProt P0A749). The series is described as follows: Inhibition of recombinant Escherichia coli MurA assessed as residual activity at 500 uM using UDP-N-acetylglucosamine as substrate and measured by malachite green based colorimetric assay relative to control. The essentials:
(§4)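 Screened at 500–625 μM with malachite green colorimetric read-out. Activity threshold was <50% residual activity.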

A short description of series [10]: Redox activity of compound assessed as redox index at 1 uM measured by resazurin assay. The format is physicochemical. Put shortly:
as §3

The nature of series [11]: Redox activity of compound assessed as redox index at 100 uM in presence of 100 uM TCEP measured by H2DCFDA assay. It is filed as physicochemical. The essentials: (§5)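 Reactive oxygen species, with or without the reducing agent TCEP, detected with the fluorescent probe H2DCFDA. Compound spectral interference (autofluorescence) checked under the assay conditions.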
Series [12] can be described thus: Redox activity of compound assessed as redox index at 100 uM measured by H2DCFDA assay. It is filed as physicochemical. Put shortly: as §5
In series [13] the target is D-alanine--D-alanine ligase B (Escherichia coli K-12) (UniProt P07862). Kind of series: Inhibition of recombinant Escherichia coli DdlB assessed as residual activity at 500 uM using D-alanine as substrate incubated for 20 mins and measured by malachite green based colorimetric assay relative to control. Put shortly: as §4
The target in series [14] is UDP-N-acetylglucosamine 1-carboxyvinyltransferase (Escherichia coli K-12) (UniProt P0A749). Kind of series: Inhibition of recombinant Escherichia coli MurA assessed as residual activity at 500 uM using UDP-N-acetylglucosamine as substrate preincubated for 30 mins in presence of 1 mM DTT followed by substrate addition and measured by malachite green based colorimetric assay relative to control.

The subject of series [15] is Mycobacterium tuberculosis. Kind of series: Inhibition of Mycobacterium tuberculosis MetAP1a assessed as residual activity at 625 uM using L-methionine 7-amido-4-methylcoumarin as fluorogenic substrate and measured by fluorescence based assay. The essentials:
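Kinetic fluorescence assay in which the enzyme hydrolyses L-methionine 7-amido-4-methylcoumarin to fluorescent 7-amino-4-methylcoumarin. Compounds were tested at 500–625 μM, and activity was called at <50% residual activity. Spectral interference was checked by measuring absorbance at the excitation and emission wavelengths and compound autofluorescence.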

The nature of series [16]: Aqueous stability of the compound at pH 7.4 measured after 60 mins by spectrophotometric analysis. The format is physicochemical. To be noted: buffer, pH 7.4, 1 h. Put shortly: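 Followed by spectrophotometry as changes in the compound absorption spectrum over time in 50 mM Tris-HCl pH 7.4, 0.5 mM EDTA, read after 60 min in 96-well microplate format. Compounds with low absorbance were not evaluated.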

Chain of UDP-N-acetylglucosamine 1-carboxyvinyltransferase (Escherichia coli K-12) (P0A749 whole entry): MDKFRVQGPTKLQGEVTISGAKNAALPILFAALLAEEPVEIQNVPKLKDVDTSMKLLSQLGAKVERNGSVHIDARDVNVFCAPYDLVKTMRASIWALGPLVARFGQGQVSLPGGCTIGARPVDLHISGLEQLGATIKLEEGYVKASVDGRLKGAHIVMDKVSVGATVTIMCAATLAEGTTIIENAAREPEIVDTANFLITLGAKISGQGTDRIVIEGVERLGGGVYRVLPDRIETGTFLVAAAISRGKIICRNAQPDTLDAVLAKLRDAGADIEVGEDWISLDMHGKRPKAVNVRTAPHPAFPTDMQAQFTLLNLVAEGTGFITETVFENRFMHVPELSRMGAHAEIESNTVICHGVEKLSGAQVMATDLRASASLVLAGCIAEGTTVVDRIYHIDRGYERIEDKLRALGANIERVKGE

Consider `Cc1nc(CCl)cs1`, for which the Activity entry in series [1] was “Active”; in series [2] it was “Active”; in [3] it was 48.4%; in series [5], 90.9%; in series [7], 96.8%; in [9], 89.6%. For the same compound, the Activity in [13] was determined as 100%; in series [14], 112%; in series [15], 124%. The Activity_index was determined as 1 in series [4]; 1 in series [6]; 0.9 in [8]; 0.9 in series [10]; 0.8 in [11]; 1 in [12].

On to `O=C(O)C(=O)Nc1ncc(Br)s1`, for which the Activity entry was “Active” in [1]; 1.2% in series [3]; 82.8% in series [5]; 62.2% in series [7]; 11.3% in [9]; 94% in series [13]. In addition, the Activity in series [14] was determined as 112%; in [15], 28.9%. The Activity_index in series [4] was found to be 1; in series [6], 1; in [8], 0.9; in series [10] it was 0.9; in [11], 1.2; in [12] it was 1. Besides, the Stability entry in [16] was “Stable”.
